Converted amounts (≈) assume the structure as drawn.
Experiments:
Format in all cases: functional
[1] = tested on: Staphylococcus aureus; test: Antibacterial activity against gram positive Staphylococcus aureus(MTCC 96)
Summary of the method: (§1)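 MIC determined by broth dilution per NCCL standards; test panel comprised Gram-positive Bacillus subtilis (MTCC 441), Bacillus sphaericus (MTCC 11), Staphylococcus aureus (MTCC 96) and Gram-negative Chromobacterium violaceum (MTCC 2656), Klebsiella aerogenes (MTCC 39), Pseudomonas aeruginosa (MTCC 741); highest concentration tested 200 μg/ml; penicillin and streptomycin run under identical conditions as reference agents.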

[2] = tested on: Bacillus subtilis; test: Antibacterial activity against gram positive Bacillus subtilis MTCC 441; summary of the method: as §1
[3] = tested on: Lysinibacillus sphaericus; test: Antibacterial activity against gram positive Bacillus sphaericus (MTCC 11)
Summary of the method: (§2)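 MICs were determined by broth dilution following National Committee for Clinical Laboratory (NCCL) standards. The same conditions were used for penicillin and streptomycin as reference agents.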

[4] = tested on: Chromobacterium violaceum; test: Antibacterial activity against gram negative Chromobacterium violaceum(MTCC 2656); summary of the method: as §1
[5] = tested on: Klebsiella aerogenes; test: Antibacterial activity against gram negative Klebsiella aerogenes(MTCC 39); summary of the method: as §1
[6] = tested on: Pseudomonas aeruginosa; test: Antibacterial activity against gram negative Pseudomonas aeruginosa (MTCC 741); summary of the method: as §2

Row | SMILES | MIC [1] [µg/mL] | MIC [2] [µg/mL] | MIC [3] [µg/mL] | MIC [4] [µg/mL] | MIC [5] [µg/mL] | MIC [6] [µg/mL]
1 | O=c1cc(-c2ccccc2)oc2cc(OCCCCCCN3CCCCC3)cc(O)c12 | 25 (≈ 59.3 µM) | 25 (≈ 59.3 µM) | 12.5 (≈ 29.7 µM) | 25 (≈ 59.3 µM) | 25 (≈ 59.3 µM) | –
2 | O=c1cc(-c2ccccc2)oc2cc(O)cc(O)c12 [CHRYSIN] | 50 (≈ 197 µM) | 50 (≈ 197 µM) | 25 (≈ 98.3 µM) | 25 (≈ 98.3 µM) | 50 (≈ 197 µM) | –
3 | O=c1cc(-c2ccccc2)oc2cc(OCCCCN3CCOCC3)cc(O)c12 | 12.5 (≈ 31.6 µM) | 6.25 (≈ 15.8 µM) | 6.25 (≈ 15.8 µM) | 6.25 (≈ 15.8 µM) | 12.5 (≈ 31.6 µM) | –
4 | O=c1cc(-c2ccccc2)oc2cc(OCCCCCCN3CCOCC3)cc(O)c12 | 25 (≈ 59 µM) | 25 (≈ 59 µM) | 25 (≈ 59 µM) | 25 (≈ 59 µM) | 25 (≈ 59 µM) | –
5 | CN1CCN(CCCOc2cc(O)c3c(=O)cc(-c4ccccc4)oc3c2)CC1 | 25 (≈ 63.4 µM) | 12.5 (≈ 31.7 µM) | 12.5 (≈ 31.7 µM) | 12.5 (≈ 31.7 µM) | 25 (≈ 63.4 µM) | –
6 | CN(C)CCCOc1cc(O)c2c(=O)cc(-c3ccccc3)oc2c1 | 12.5 (≈ 36.8 µM) | 25 (≈ 73.7 µM) | 12.5 (≈ 36.8 µM) | 12.5 (≈ 36.8 µM) | 25 (≈ 73.7 µM) | –
7 | CC1(C)S[C@@H]2[C@H](NC(=O)Cc3ccccc3)C(=O)N2[C@H]1C(=O)O [PENICILLIN G] | 1.56 (≈ 4.67 µM) | 1.56 (≈ 4.67 µM) | 3.12 (≈ 9.35 µM) | 12.5 (≈ 37.4 µM) | 6.25 (≈ 18.7 µM) | 6.25 (≈ 18.7 µM)
8 | O=c1cc(-c2ccccc2)oc2cc(OCCCN3CCCCC3)cc(O)c12 | 12.5 (≈ 32.9 µM) | 25 (≈ 65.9 µM) | 12.5 (≈ 32.9 µM) | 6.25 (≈ 16.5 µM) | 25 (≈ 65.9 µM) | –
9 | CN1CCN(CCCCCCOc2cc(O)c3c(=O)cc(-c4ccccc4)oc3c2)CC1 | 12.5 (≈ 28.6 µM) | 25 (≈ 57.3 µM) | 25 (≈ 57.3 µM) | 12.5 (≈ 28.6 µM) | 25 (≈ 57.3 µM) | –
10 | CN(C)CCCCCCOc1cc(O)c2c(=O)cc(-c3ccccc3)oc2c1 | 25 (≈ 65.5 µM) | 12.5 (≈ 32.8 µM) | 12.5 (≈ 32.8 µM) | 25 (≈ 65.5 µM) | 25 (≈ 65.5 µM) | –
11 | CN1CCN(CCCCOc2cc(O)c3c(=O)cc(-c4ccccc4)oc3c2)CC1 | 12.5 (≈ 30.6 µM) | 25 (≈ 61.2 µM) | 6.25 (≈ 15.3 µM) | 6.25 (≈ 15.3 µM) | 12.5 (≈ 30.6 µM) | –
12 | CN[C@@H]1[C@H](O[C@H]2[C@H](O[C@H]3[C@H](O)[C@@H](O)[C@H](N=C(N)N)[C@@H](O)[C@@H]3N=C(N)N)O[C@@H](C)[C@]2(O)C=O)O[C@@H](CO)[C@H](O)[C@H]1O [STREPTOMYCIN] | 6.25 (≈ 10.7 µM) | 6.25 (≈ 10.7 µM) | 12.5 (≈ 21.5 µM) | 3.12 (≈ 5.37 µM) | 1.56 (≈ 2.69 µM) | 1.56 (≈ 2.69 µM)
13 | O=c1cc(-c2ccccc2)oc2cc(OCCCN3CCOCC3)cc(O)c12 | 25 (≈ 65.5 µM) | 12.5 (≈ 32.8 µM) | 12.5 (≈ 32.8 µM) | 12.5 (≈ 32.8 µM) | 25 (≈ 65.5 µM) | –
14 | O=c1cc(-c2ccccc2)oc2cc(OCCCCN3CCCCC3)cc(O)c12 | 25 (≈ 63.5 µM) | 12.5 (≈ 31.8 µM) | 12.5 (≈ 31.8 µM) | 6.25 (≈ 15.9 µM) | 25 (≈ 63.5 µM) | –
15 | CN(C)CCCCOc1cc(O)c2c(=O)cc(-c3ccccc3)oc2c1 | 25 (≈ 70.7 µM) | 6.25 (≈ 17.7 µM) | 6.25 (≈ 17.7 µM) | 12.5 (≈ 35.4 µM) | 25 (≈ 70.7 µM) | –

Reference: ChEMBL document CHEMBL1148560, “Synthesis and biological evaluation of novel C (7) modified chrysin analogues as antibacterial agents” (2006)
